The structures appear in SMILES notation. The source made the active and inactive calls. No cut-off for these calls is given here.

Results on three molecules are retold here after ChEMBL document CHEMBL5143722, “Antimicrobial Peptides against Multidrug-Resistant Pseudomonas aeruginosa Biofilm from Cystic Fibrosis Patients” (J Med Chem, 2022).

The nature of data set [1]: Drug degradation in cystic fibrosis patient derived sputum assessed as remaining activity at 100 uM measured after 30 mins by RP-HPLC analysis. To be noted: human, read-out: Drug degradation. Format: ADME, tissue-based. The essentials: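 Pooled CF patient sputum diluted 10-fold in Ca/Mg-free DPBS, centrifuged at 1000 rpm for 10 min. Peptide added to the supernatant at 100 μM final and held at 37 °C. Stopped with 10% HCl. Residual peptide measured by RP-HPLC on C18 with a 20–60% ACN gradient (0.1% TFA) over 50 min, as % of the unincubated mixture.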

The test system of data set [2] is Pseudomonas aeruginosa. Briefly: Induction of biofilm degradation of Pseudomonas aeruginosa clinical isolate 59 at 50 uM incubated for 1 hr by crystal violet staining analysis.
The test system of data set [3] is Pseudomonas aeruginosa. Briefly: Induction of biofilm degradation of Pseudomonas aeruginosa clinical isolate 52 at sub MIC concentration incubated for 1 hr by crystal violet staining analysis. Format: functional. A digest of the protocol: (§1)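 Bacteria at 1 × 10^6 CFU/mL in BM2 grown static at 37 °C for 24 h to form biofilm. Wells rinsed of unattached cells, then exposed for 1 h to serial peptide dilutions (1.56–50 μM). Washed, stained with 0.1% crystal violet, A590 read. Biomass given as % of untreated biofilm; no-bacteria wells as blanks. At least three biological repeats.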

In data set [4] the test system is Pseudomonas aeruginosa. Briefly: Induction of biofilm degradation of Pseudomonas aeruginosa clinical isolate 99 at sub MIC concentration incubated for 1 hr by crystal violet staining analysis. Format: functional. The essentials:
as §1

Data set [5] concerns Pseudomonas aeruginosa. Briefly: Induction of biofilm degradation of Pseudomonas aeruginosa clinical isolate 251 at sub MIC concentration incubated for 1 hr by crystal violet staining analysis. Format: functional. A digest of the protocol: as §1
The test system of data set [6] is Pseudomonas aeruginosa. Briefly: Induction of biofilm degradation of Pseudomonas aeruginosa clinical isolate 71 at sub MIC concentration incubated for 1 hr by crystal violet staining analysis. Format: functional. The essentials:
as §1

Data set [7] deals with Pseudomonas aeruginosa. Briefly: Induction of biofilm degradation of Pseudomonas aeruginosa clinical isolate 25 at sub MIC concentration incubated for 1 hr by crystal violet staining analysis. Format: functional. The essentials:
as §1

Data set [8] deals with Pseudomonas aeruginosa. Briefly: Induction of biofilm degradation of Pseudomonas aeruginosa clinical isolate 172 at sub MIC concentration incubated for 1 hr by crystal violet staining analysis. Format: functional. A digest of the protocol: as §1
In data set [9] the test system is Pseudomonas aeruginosa. Briefly: Induction of biofilm degradation of Pseudomonas aeruginosa clinical isolate 629 at sub MIC concentration incubated for 1 hr by crystal violet staining analysis. Format: functional. The essentials: as §1
The subject of data set [10] is Pseudomonas aeruginosa. Briefly: Induction of biofilm degradation of Pseudomonas aeruginosa clinical isolate 46 at sub MIC concentration incubated for 1 hr by crystal violet staining analysis. Format: functional. A digest of the protocol:
as §1

Data set [11] has as its system Pseudomonas aeruginosa. Briefly: Antibiofilm activity against Pseudomonas aeruginosa clinical isolate 24 assessed as inhibition of biofilm formation at 1.56 uM incubated for 24 hrs by crystal violet staining based microtiter plate method. Format: functional, organism-based. A digest of the protocol: (§2)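 Washed overnight cultures in BM2 medium at 1 × 10^6 CFU/mL with 2-fold serial peptide dilutions in a U-bottom 96-well plate. Incubated 24 h at 37 °C without agitation. Unattached cells washed off, then 0.1% crystal violet stain read at 590 nm. No-bacteria blanks. Biomass expressed as % of untreated biofilm. At least three biological repeats.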

Data set [12] concerns Pseudomonas aeruginosa. Briefly: Induction of biofilm degradation of Pseudomonas aeruginosa clinical isolate 46 derived from cystic fibrosis patient sputum at 1.56 to 50 uM by crystal violet based staining analysis. Format: functional. To be noted: dose 1.56-50 µM. The essentials:
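Biofilm grown from 1 × 10^6 CFU/mL in pooled CF patient sputum diluted 10-fold with BM2, static, 37 °C, 24 h. Unattached cells rinsed off, then serial peptide dilutions (1.56–50 μM) applied for 1 h. Washed and stained with 0.1% crystal violet, read at 590 nm. Reported as % of untreated biomass, with no-bacteria blanks.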

Data set [13] has as its system Pseudomonas aeruginosa. Briefly: Antibiofilm activity against Pseudomonas aeruginosa clinical isolate 24 in artificial sputum medium at 50 uM incubated for 24 hrs by resazurin staining based microtiter plate method. Format: functional, organism-based. The essentials: (§3)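 Washed overnight culture set to OD ~0.05 in BM2, diluted 1:100 into artificial sputum medium (pH 6.9) in 24-well plates. Grown 3 days aerobically at 37 °C with agitation. Peptides (12.5–100 μM) added for 24 h with agitation. Biofilm disrupted by cellulase for 1 h at 37 °C. Resazurin 0.02% for 1–2 h, fluorescence ex 530/em 590 nm; viability as % of untreated wells.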
On the technique in general: Resazurin is reduced to fluorescent resorufin, in cell work by metabolically active cells.

Data set [14] deals with Pseudomonas aeruginosa. Briefly: Antibiofilm activity against Pseudomonas aeruginosa clinical isolate 46 in artificial sputum medium at 100 uM incubated for 24 hrs by resazurin staining based microtiter plate method. Format: functional, organism-based. The essentials: as §3
Data set [15] has as its system Pseudomonas aeruginosa. Briefly: Antibiofilm activity against Pseudomonas aeruginosa clinical isolate 53 assessed as inhibition of biofilm formation at 1.56 uM incubated for 24 hrs by crystal violet staining based microtiter plate method. Format: functional, organism-based. A digest of the protocol: as §2
Data set [16] concerns Pseudomonas aeruginosa. Briefly: Antibiofilm activity against Pseudomonas aeruginosa clinical isolate 82 in artificial sputum medium at 100 uM incubated for 24 hrs by resazurin staining based microtiter plate method. Format: functional, organism-based. The essentials: as §3
In data set [17] the test system is Pseudomonas aeruginosa. Briefly: Antibiofilm activity against Pseudomonas aeruginosa clinical isolate 71 assessed as inhibition of biofilm formation at 1.56 uM incubated for 24 hrs by crystal violet staining based microtiter plate method. Format: functional, organism-based. A digest of the protocol:
as §2

The subject of data set [18] is Pseudomonas aeruginosa. Briefly: Antibiofilm activity against Pseudomonas aeruginosa clinical isolate 82 in artificial sputum medium at 25 uM incubated for 24 hrs by resazurin staining based microtiter plate method relative to control. Format: functional. The essentials:
(§4)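 Overnight cultures were washed, resuspended in BM2 to OD ~0.05, and diluted 1:100 into artificial sputum medium (pH 6.9). Biofilms grew 3 days at 37 °C with aerobic agitation in 24-well plates. Peptides (12.5–100 μM) were then added for 24 h with agitation. Biofilm was disrupted with cellulase for 1 h at 37 °C. Resazurin (0.02%) was added for 1–2 h, fluorescence read at ex 530/em 590 nm, and viability expressed as % of untreated wells.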

Data set [19] deals with Pseudomonas aeruginosa. Briefly: Antibiofilm activity against Pseudomonas aeruginosa clinical isolate 24 in artificial sputum medium at 25 uM incubated for 24 hrs by resazurin staining based microtiter plate method relative to control. Format: functional. The essentials: as §4
Data set [20] relates to Pseudomonas aeruginosa. Briefly: Antibiofilm activity against Pseudomonas aeruginosa clinical isolate 238 assessed as inhibition of biofilm formation at 1.56 uM incubated for 24 hrs by crystal violet staining based microtiter plate method. Format: functional, organism-based. A digest of the protocol:
as §2

Data set [21] has as its system Pseudomonas aeruginosa. Briefly: Antibiofilm activity against Pseudomonas aeruginosa clinical isolate 40 assessed as inhibition of biofilm formation at 1.56 uM incubated for 24 hrs by crystal violet staining based microtiter plate method. Format: functional, organism-based. A digest of the protocol: as §2
Data set [22] concerns Pseudomonas aeruginosa. Briefly: Antibiofilm activity against Pseudomonas aeruginosa clinical isolate 82 assessed as inhibition of biofilm formation at 1.56 uM incubated for 24 hrs by crystal violet staining based microtiter plate method. Format: functional, organism-based. A digest of the protocol:
as §2

Data set [23] concerns Pseudomonas aeruginosa. Briefly: Bactericidal activity against Pseudomonas aeruginosa clinical isolate 46 derived from cystic fibrosis patient sputum assessed as killing rate at 10 uM measured after 1 hr by time-kill assay relative to control. Format: functional. The essentials: (§5)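 Pooled CF patient sputum diluted 10-fold in 10 mM phosphate buffer (pH 7.0), centrifuged and 0.22 μm filtered. Bacteria at 10^6 CFU/mL in 10% sputum supernatant with 10 μM peptide for 1 h at 37 °C. Diluted and plated on LB agar; colonies counted against untreated plates.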

Data set [24] has as its system Pseudomonas aeruginosa. Briefly: Induction of biofilm degradation of Pseudomonas aeruginosa clinical isolate 59 at 12.5 uM incubated for 1 hr by crystal violet staining analysis.
The subject of data set [25] is Pseudomonas aeruginosa. Briefly: Antibiofilm activity against Pseudomonas aeruginosa clinical isolate 29 assessed as inhibition of biofilm formation at 1.56 uM incubated for 24 hrs by crystal violet staining based microtiter plate method. Format: functional, organism-based. The essentials: as §2
Data set [26] relates to Pseudomonas aeruginosa. Briefly: Bactericidal activity against Pseudomonas aeruginosa clinical isolate 24 derived from cystic fibrosis patient sputum assessed as killing rate at 10 uM measured after 1 hr by time-kill assay relative to control. Format: functional. A digest of the protocol:
as §5

Take `CC[C@H](C)[C@H](NC(=O)[C@H](CCCCN)NC(=O)[C@H](CCC(=O)O)NC(=O)[C@H](CCCCN)NC(=O)[C@H](CO)NC(=O)[C@H](CCCCN)NC(=O)[C@H](CCCNC(=N)N)NC(=O)[C@H](Cc1ccccc1)NC(=O)[C@H](Cc1ccccc1)NC(=O)[C@H](CC(=O)O)NC(=O)CNC(=O)[C@H](CC(C)C)NC(=O)[C@@H](N)CC(C)C)C(=O)NCC(=O)N[C@@H](CCCCN)C(=O)N[C@@H](CCC(=O)O)C(=O)N[C@@H](Cc1ccccc1)C(=O)N[C@@H](CCCCN)C(=O)N[C@@H](CCCNC(=N)N)C(=O)N[C@H](C(=O)N[C@H](C(=O)N[C@@H](CCC(N)=O)C(=O)N[C@@H](CCCNC(=N)N)C(=O)N[C@H](C(=O)N[C@@H](CCCCN)C(=O)N[C@@H](CC(=O)O)C(=O)N[C@@H](Cc1ccccc1)C(=O)N[C@@H](CC(C)C)C(=O)N[C@@H](CCCNC(=N)N)C(=O)N[C@@H](CC(N)=O)C(=O)N[C@@H](CC(C)C)C(=O)N[C@H](C(=O)N1CCC[C@H]1C(=O)N[C@@H](CCCNC(=N)N)C(=O)N[C@H](C(=O)N[C@@H](CCC(=O)O)C(=O)N[C@@H](CO)C(N)=O)[C@@H](C)O)C(C)C)[C@@H](C)CC)C(C)C)[C@@H](C)CC`: in data set [1], the metabolised at 0.5 h, 100 µM was determined as 100%.

For `CC(C)C[C@H](NC(=O)[C@H](CC(C)C)NC(=O)[C@H](CC(C)C)NC(=O)[C@H](CC(C)C)NC(=O)[C@H](CC(C)C)NC(=O)[C@H](CC(C)C)NC(=O)[C@H](CC(C)C)NC(=O)[C@H](CC(C)C)NC(=O)[C@H](CC(C)C)NC(=O)[C@H](CCCCN)NC(=O)[C@H](CCCCN)NC(=O)[C@@H](N)CCCCN)C(=O)N[C@@H](CCCCN)C(=O)N[C@@H](CCCCN)C(=O)N[C@@H](CCCCN)C(N)=O`, the Activity in the data set on Pseudomonas aeruginosa [2] is 40%. Further, the result in the data set on Pseudomonas aeruginosa [3], with Pseudomonas aeruginosa [4], in the data set on Pseudomonas aeruginosa [5], with Pseudomonas aeruginosa [6], with Pseudomonas aeruginosa [7] and in the data set with Pseudomonas aeruginosa [8] was Active. Also, the outcome with Pseudomonas aeruginosa [9] and with Pseudomonas aeruginosa [10] was Active.

`CC(C)C[C@H](NC(=O)[C@H](CC(C)C)NC(=O)[C@H](CCCCN)NC(=O)[C@H](CC(C)C)NC(=O)[C@H](CC(C)C)NC(=O)[C@H](CCCCN)NC(=O)[C@H](CCCCN)NC(=O)[C@H](CC(C)C)NC(=O)[C@H](CC(C)C)NC(=O)[C@H](CCCCN)NC(=O)[C@H](CCCCN)NC(=O)[C@H](CC(C)C)NC(=O)[C@H](CC(C)C)NC(=O)[C@H](CCCCN)NC(=O)[C@@H](N)CC(C)C)C(N)=O`: the inhibition result with Pseudomonas aeruginosa [11], in the data set with Pseudomonas aeruginosa [15], with Pseudomonas aeruginosa [17], in the data set with Pseudomonas aeruginosa [20], with Pseudomonas aeruginosa [21] and in the data set with Pseudomonas aeruginosa [22] was “Active” throughout. For the same molecule, the inhibition entry in the data set on Pseudomonas aeruginosa [25] is “Active”. Also, the result in the data set with Pseudomonas aeruginosa [12], in the data set with Pseudomonas aeruginosa [13], in the data set on Pseudomonas aeruginosa [14], with Pseudomonas aeruginosa [16] and in the data set with Pseudomonas aeruginosa [24] was Active. Moreover, the Activity in the data set on Pseudomonas aeruginosa [18] is 57.94%; in the data set on Pseudomonas aeruginosa [19] it was 41.24%; in the data set on Pseudomonas aeruginosa [23] it was more than 97.91%; with Pseudomonas aeruginosa [26] it was more than 97.91%.
